Results as given in PubChem BioAssay.
Activity calls are given as the source filed them.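 The calls were made as follows, unless noted: active = viability at or below 30% in both replicate assays; inconclusive = viability at or below 30% in just one of the two assays; inactive = the rest.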

Key:
[1] = HUVEC growth inhibition – cell-based, human, primary screen (AID 575); conditions: HUVEC proliferation, CellTiter-Glo luminescence, 72 h; at 10 µM; stronger effect = lower value;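 also: 100% = median of untreated cell wells with 0.1% DMSO on each plate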
Method in brief: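 Timing: 72 h treatment at 37 °C; material: HUVEC primary cells; technique: CellTiter-Glo luminescence measuring cellular ATP; controls: vehicle and MePR control wells; measure: percent of median DMSO-control luminescence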

[2] = H69AR cell proliferation blockers – human, duplicate replicates, primary screen (AID 580;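 active = viability at or under a set limit in both replicates, limit being median viability minus 3 SD, cut at about 48% in these data, passing the limit was not always enough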;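 also: 100% = mean luminescence of untreated wells and 0% = no signal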); conditions: H69AR lung tumor cells viability, ATP luminescence, 72 h; at 10 µM; stronger effect = lower value
[3] = MRP1 drug-resistance reversers in H69AR cells – cell-based, doxorubicin co-treatment, pilot screen (AID 601;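 active = viability loss from added drug above about 55%, and viability with drug at most 40%, in both replicates, limit read from the data, passing the limit was not always enough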); conditions: CellTiter-Glo, 72 h, at 10 µM; for differential viability (reversal): stronger effect = higher value
[4] = yeast transport mutant growth inhibition pilot in 384-well plates, post-Golgi transport modulator project (AID 636; in the data active = inhibition above about 31%); conditions: absorbance 615 nm, about 18 h, stronger effect = higher value
[5] = growth suppression of yeast trafficking mutant, preliminary HTS, modulators of trafficking downstream of Golgi apparatus project, 1536-format plate, OD 615 nm (AID 637; in the data active = inhibition above about 30%); conditions: yeast transport mutant growth, absorbance 615 nm, 18 h; stronger effect = higher value
[6] = H69AR cells + 2 uM doxorubicin, measured here: viability with 2 uM doxorubicin, stronger effect = lower value
[7] = H69AR cells, compound alone cytotoxicity

Compound | viability [1] | viability [2] | differential viability (reversal) ([3]; H69AR cells + 2 uM doxorubicin) | viability [3, 6] | viability [3, 7] | inhibition [4] | inhibition [5]
O=C1CCCc2nc(N3CCCCC3)sc21 | 88.9% (inactive) | 82.8% (inactive) | -6.74% (inactive) | 89.6% | 82.8% | -0.27% (inactive) | -0.95% (inactive)
COc1ccc(S(=O)(=O)NC(CC(=O)NCc2ccco2)c2ccco2)cc1 (configuration not stated) | 99.7% (inactive) | 103% (inactive) | 22.1% (inactive) | 81.3% | 103% | -2.08% (inactive) | 4.29% (inactive)
CCOC(=O)NC(c1ccccc1)C1CCCCC1=O (configuration not stated) | 103% (inactive) | 94.2% (inactive) | 5.88% (inactive) | 88.3% | 94.2% | -3.64% (inactive) | 0.32% (inactive)
CC1CCN(c2nc3c(c(=O)n(C)c(=O)n3C)n2Cc2ccccc2)CC1 | 79.2% (inactive) | 88.1% (inactive) | 41.1% (inactive) | 47% | 88.1% | -2.27% (inactive) | 21.6% (inactive)
COc1ccc(-c2nn3c(-c4cccc(C)c4)nnc3s2)cc1OC | 51.1% (inactive) | 35.2% (active) | -44% (inactive) | 79.2% | 35.2% | -0.4% (inactive) | -4.13% (inactive)
CCCOc1ccc(N2C(=O)CC(NCCCN3CCC(C(N)=O)CC3)C2=O)cc1 (configuration not stated) | 121% (inactive) | 88.6% (inactive) | -3.32% (inactive) | 91.9% | 88.6% | -1.97% (inactive) | 1.27% (inactive)
CCCC1CCC(C(=O)Nn2c(C)nc3ccccc3c2=O)CC1 (configuration not stated) | 104% (inactive) | 98.2% (inactive) | 14.9% (inactive) | 83.3% | 98.2% | -3.16% (inactive) | 0.95% (inactive)
O=C(NC1CC2CCC1C2)C1COc2ccccc2O1 (configuration not stated) | 100% (inactive) | 87.9% (inactive) | 4.5% (inactive) | 83.4% | 87.9% | -3.55% (inactive) | -2.38% (inactive)
Cn1c(COc2ccccc2)nnc1SCC(=O)Nc1ccc(N2CCOCC2)c(Cl)c1 | 94.4% (inactive) | 94.4% (inactive) | 11.6% (inactive) | 82.8% | 94.4% | -7.37% (inactive) | -0.48% (inactive)
O=S1(=O)C=CC(Nc2cccc(Cl)c2)C1 (configuration not stated) | 76.3% (inactive) | 65.7% (inactive) | -0.23% (inactive) | 65.9% | 65.7% | -3.68% (inactive) | 4.29% (inactive)
Cn1c(=O)c(=O)n(C)c2cc(S(=O)(=O)N3CCCCC3)ccc21 | 111% (inactive) | 100% (inactive) | 16.1% (inactive) | 84.3% | 100% | -3.07% (inactive) | 0.16% (inactive)
O=C(c1ccccc1)N1CCN(Cc2ccccc2Br)CC1 | 105% (inactive) | 92.3% (inactive) | 2.89% (inactive) | 89.4% | 92.3% | -4.53% (inactive) | -4.6% (inactive)
CCOC(=O)C1=C(C)N(C)C(C)=C(C(=O)OCC)C1c1cccnc1 | 97.5% (inactive) | 92.4% (inactive) | 0.9% (inactive) | 91.5% | 92.4% | 0.79% (inactive) | -1.75% (inactive)
CN(C)CCNC(=O)c1ccc(COCC(F)(F)F)cc1 | 104% (inactive) | 84.6% (inactive) | 1.1% (inactive) | 83.5% | 84.6% | -7.07% (inactive) | -3.65% (inactive)
COc1cc(NC(=O)Nc2cccc(Cl)c2)c(OC)cc1NC(=O)CN1CCCCC1 | 20.3% (active) | 3.06% (active) | -9.94% (inactive) | 13% | 3.06% | -6.27% (inactive) | -0.95% (inactive)
O=C(Cc1ccccc1)Nc1nnc(-c2cccs2)s1 | 96.8% (inactive) | 61.1% (inactive) | -6.04% (inactive) | 67.1% | 61.1% | -2.99% (inactive) | 3.02% (inactive)
CCCCNC(=O)C(C#N)c1nc2ccccc2nc1N1CCCC1 (configuration not stated) | 89.2% (inactive) | 100% (inactive) | -1.2% (inactive) | 102% | 100% | -4.93% (inactive) | -4.29% (inactive)
O=C(Nc1nc2ccc(S(=O)(=O)N3CCCC3)cc2s1)C1CCCO1 (configuration not stated) | 109% (inactive) | 97.7% (inactive) | 3.71% (inactive) | 93.9% | 97.7% | -2.76% (inactive) | 0% (inactive)
Cn1c(=O)n(C)c2cc(NC(=O)C(F)(F)F)ccc21 | 68.9% (inactive) | 97.4% (inactive) | 11.6% (inactive) | 85.8% | 97.4% | -0.92% (inactive) | -7.94% (inactive)
CCCCn1c(SCc2cccnc2)nc2c1c(=O)n(C)c(=O)n2C | 121% (inactive) | 92.8% (inactive) | 13.7% (inactive) | 79.2% | 92.8% | -7.76% (inactive) | -2.86% (inactive)
O=C(CN1c2cccc3cccc(c23)S1(=O)=O)N1CCOCC1 | 105% (inactive) | 92.5% (inactive) | -0.865% (inactive) | 93.4% | 92.5% | -3.2% (inactive) | 0.16% (inactive)
